According to ChEMBL document CHEMBL1153392, “Identification of a metabolically stable triazolopyrimidine-based dihydroorotate dehydrogenase inhibitor with antimalarial activity in mice” (J Med Chem, 2009):
Calls of active or inactive are those of the source. The calls are words filed in the database; no cut-off is given here.

Legend:
Plasmodium berghei [1] = test: Inhibition of Plasmodium berghei ANKA DHODH
Method in brief: (§1)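 Truncated soluble enzyme expressed in E. coli and purified. DCIP (0.12 mM) reduction followed at 600 nm with 5-10 nM enzyme, 0.2 mM L-dihydroorotate and 0.02 mM CoQD in 100 mM HEPES pH 8.0, 150 mM NaCl, 10% glycerol, 0.1% Triton, 20 °C. Triplicate points per concentration; IC50 fitted.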

Plasmodium falciparum = test: Antiplasmodial activity against Plasmodium falciparum 3D7 by [3H]hypoxanthine uptake; format: functional, organism-based
Method in brief: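 Proliferation of drug-treated infected erythrocytes measured by [3H]hypoxanthine uptake over a range of inhibitor concentrations, triplicate points per concentration. EC50 derived from a Hill-slope logistic fit.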

[2] = target: T1, Dihydroorotate dehydrogenase (Plasmodium falciparum, UniProt Q54A96); test: Inhibition of Plasmodium falciparum DHODH
T1 sequence (Q54A96 whole entry): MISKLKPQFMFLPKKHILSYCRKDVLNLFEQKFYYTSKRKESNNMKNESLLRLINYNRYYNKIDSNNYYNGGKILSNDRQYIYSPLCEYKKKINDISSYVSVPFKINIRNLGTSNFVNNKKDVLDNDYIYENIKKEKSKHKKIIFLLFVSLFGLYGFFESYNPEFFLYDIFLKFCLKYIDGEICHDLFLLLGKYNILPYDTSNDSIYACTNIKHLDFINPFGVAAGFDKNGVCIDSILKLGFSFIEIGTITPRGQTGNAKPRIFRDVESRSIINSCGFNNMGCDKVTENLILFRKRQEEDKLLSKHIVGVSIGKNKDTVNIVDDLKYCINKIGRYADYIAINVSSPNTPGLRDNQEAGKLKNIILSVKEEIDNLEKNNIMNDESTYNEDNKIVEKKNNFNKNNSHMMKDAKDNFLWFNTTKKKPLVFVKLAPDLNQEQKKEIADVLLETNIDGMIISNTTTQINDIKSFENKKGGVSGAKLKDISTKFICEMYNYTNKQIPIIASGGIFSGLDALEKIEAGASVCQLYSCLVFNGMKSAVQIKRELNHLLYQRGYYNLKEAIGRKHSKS
Method in brief: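 Truncated soluble recombinant enzyme expressed in E. coli. Triplicate points per inhibitor concentration; IC50 from fit to Vi = Vo/(1+[I]/IC50).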

[3] = target: Dihydroorotate dehydrogenase (quinone), mitochondrial (Homo sapiens, UniProt Q02127); test: Inhibition of human DHODH; method in brief: as §1
Liver microsomes [4] = conditions: human, 1 µM
Liver microsomes [5] = conditions: human, 1 µM; remark: listed apart in the source
Plasmodium berghei [6] = test: Antimalarial activity as reduced parasitaemia against Plasmodium berghei NK65 infected BALB/c mice (Mus musculus) at 100 mg/kg peroral dose at 10x4hrs then 6x6hrs; format: functional, organism-based; set-up: dose 100 mg/kg
Method in brief: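 Female BALB/c mice, 8-10 weeks old, infected ip with 2 × 10^7 infected erythrocytes 24 h before dosing; ≥0.1% parasitemia verified. Oral gavage in 0.5% CMC/0.4% Tween-80/0.5% benzyl alcohol every 4 h × 10 doses, then every 6 h × 6 doses (n = 6 per group), against vehicle controls. Parasitemia counted daily by light microscopy of Wright-Giemsa stained thin tail-blood smears.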

Mus musculus [7] = test: Toxicity in Plasmodium berghei NK65 infected BALB/c mice (Mus musculus) at 100 mg/kg, perorally administered every 4 hrs x 10 doses followed by every 6 hrs x 6 doses schedule; format: organism-based; set-up: dose 100 mg/kg, route oral; conditions: in vivo, po
Method in brief: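 P. berghei-infected female BALB/c mice dosed by oral gavage in 0.5% CMC/0.4% Tween-80/0.5% benzyl alcohol. Tail bleeds and body weighing done daily. Animals monitored for ill effects and euthanized when the no-drug controls lost 20% of their pre-infection body weight.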

Mus musculus [8] = test: Plasma concentration in Swiss mouse at 50 mg/kg, po administered as single dose; format: ADME, organism-based; set-up: dose 50 mg/kg, route oral; conditions: in vivo
Method in brief: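 Nonfasted male Swiss outbred mice, 23-33 g, fed ad libitum. Single oral gavage as a suspension in 0.5% CMC, 0.5% benzyl alcohol, 0.4% Tween-80. One cardiac-puncture blood sample per mouse per time point. Plasma analysed by LC-MS/MS after acetonitrile precipitation, with diazepam as internal standard and a plasma calibration curve. PK parameters taken from mean concentration-time profiles.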

Dihydroorotate dehydrogenase (quinone), mitochondrial, sequence (Q02127 whole entry): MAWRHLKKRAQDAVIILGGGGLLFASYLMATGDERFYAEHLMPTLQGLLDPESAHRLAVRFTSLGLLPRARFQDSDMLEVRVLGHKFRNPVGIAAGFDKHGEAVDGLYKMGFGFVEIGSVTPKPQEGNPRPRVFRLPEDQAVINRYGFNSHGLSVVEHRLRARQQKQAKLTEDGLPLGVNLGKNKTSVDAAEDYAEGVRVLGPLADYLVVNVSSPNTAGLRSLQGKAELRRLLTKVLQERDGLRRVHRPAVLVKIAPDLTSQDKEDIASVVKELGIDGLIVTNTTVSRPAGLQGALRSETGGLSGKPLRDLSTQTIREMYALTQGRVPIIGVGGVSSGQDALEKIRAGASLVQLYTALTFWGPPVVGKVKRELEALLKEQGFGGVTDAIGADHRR

Row | SMILES | IC50 (Plasmodium berghei [1]) [µM] | EC50 (Plasmodium falciparum) [µM] | IC50 [2] [µM] | IC50 [3] [µM] | t1/2 (Liver microsomes [4]) [h] | CL (Liver microsomes [5]) [µL/min/mg] | Activity (Plasmodium berghei [6]) | Activity (Mus musculus [7]) | concentration (Mus musculus [8]) [µM]
1 | Cc1cc(Nc2c(F)c(F)c(F)c(F)c2F)n2ncnc2n1 | > 100 | > 50 | > 100 |  |  |  |  |  | 
2 | Cc1ccc(Nc2cc(C)nc3ncnn23)cc1 | 16 | 6.4 | 4.2 |  |  |  |  |  | 
3 | Cc1cc(Nc2ccccc2Cl)n2ncnc2n1 | > 100 | 30 | > 100 |  |  |  |  |  | 
4 | Cc1cc(Nc2ccc(Cl)c(C(F)(F)F)c2)n2ncnc2n1 | 2.4 | > 5 | 0.8 | > 100 | 2.17 | 13 |  |  | 
5 | Cc1cc(Nc2ccc3ccccc3c2)n2ncnc2n1 |  |  |  |  | 0.3 | 96 | inactive | Non-toxic | 2
6 | Cc1cc(Nc2ccc(OC(F)(F)F)cc2)n2ncnc2n1 | 4 |  | 1.2 | > 100 |  |  |  |  | 
7 | Cc1cc(Nc2c(F)cc(F)cc2F)n2ncnc2n1 | > 100 |  | > 100 |  |  |  |  |  | 
8 | Cc1cc(Nc2ccc(OC(F)F)cc2)n2ncnc2n1 | 25 | 8.2 | 2.8 |  |  |  |  |  | 
9 | Cc1cc(Nc2ccccc2C#N)n2ncnc2n1 | > 100 | 25 | > 100 |  |  |  |  |  | 
10 | Cc1cc(Nc2ccc(F)cc2)n2ncnc2n1 | > 100 | 50 | 19 |  |  |  |  |  | 
11 | Cc1cc(Nc2cc(C(F)(F)F)cc(C(F)(F)F)c2)n2ncnc2n1 | > 100 | > 5 | > 100 |  |  |  |  |  | 
12 | Cc1cc(Nc2ccc(Cc3ccccc3)cc2)n2ncnc2n1 | > 100 | 5 | 2.2 |  |  |  |  |  | 
13 | Cc1cc(Nc2ccc(Br)c(C(F)(F)F)c2)n2ncnc2n1 | 1.5 | 2.6 | 0.45 | > 100 | 2.17 | 14 |  |  | 
14 | Cc1cc(Nc2cccc(C(F)(F)F)c2)n2ncnc2n1 | 55 | 19 | 14 |  | 1 | 29 |  |  | 
15 | Cc1cc(Nc2ccc(Br)cc2)n2ncnc2n1 | 1.3 | 4.2 | 0.78 | > 100 |  |  |  |  | 
16 | Cc1cc(Nc2cc(F)c(F)cc2F)n2ncnc2n1 | > 100 | > 50 | 17 |  |  |  |  |  | 
17 | Cc1cc(Nc2ccc([N+](=O)[O-])cc2)n2ncnc2n1 | 3.7 |  | 4.3 |  |  |  |  |  | 
18 | Cc1cc(Nc2ccccc2C(F)(F)F)n2ncnc2n1 | > 100 |  | > 100 |  |  |  |  |  | 
19 | COc1ccc(Nc2cc(C)nc3ncnn23)cc1 | > 50 | 14 | 4.6 |  |  |  |  |  | 
20 | Cc1cc(Nc2cccc(F)c2)n2ncnc2n1 | > 100 | 34 | 9.2 |  | 1.62 | 18 |  |  | 

Row | SMILES | IC50 (Plasmodium berghei [1]) [µM] | EC50 (Plasmodium falciparum) [µM] | IC50 [2] [µM] | IC50 [3] [µM] | t1/2 (Liver microsomes [4]) [h] | CL (Liver microsomes [5]) [µL/min/mg] | Activity (Plasmodium berghei [6]) | Activity (Mus musculus [7]) | concentration (Mus musculus [8]) [µM]
21 | Cc1cc(Nc2cc(F)ccc2F)n2ncnc2n1 | > 100 | > 50 | > 50 |  |  |  |  |  | 
22 | Cc1cc(Nc2ccc(-c3ccccc3)cc2)n2ncnc2n1 |  | > 50 | 5.3 |  |  |  |  |  | 
23 | Cc1cc(Nc2ccccc2C)n2ncnc2n1 | > 100 | > 50 | > 100 |  |  |  |  |  | 
24 | Cc1cc(Nc2cccc(Cl)c2)n2ncnc2n1 |  |  | 1.4 |  | 0.75 | 38 |  |  | 
25 | Cc1cc(Nc2ccc(C)c(C)c2)n2ncnc2n1 | 4 |  | 0.35 | > 100 | 0.383 | 77 |  |  | 
26 | Cc1cc(Nc2cccc(F)c2F)n2ncnc2n1 | > 100 |  | 39 |  |  |  |  |  | 
27 | Cc1ccc(Nc2cc(C)nc3ncnn23)c(F)c1 | > 100 | 35 | 27 |  |  |  |  |  | 
28 | Cc1cc(Nc2ccc(Cl)cc2)n2ncnc2n1 | 5.7 | 12 | 1.6 | > 100 |  |  |  |  | 
29 | Cc1cccc(Nc2cc(C)nc3ncnn23)c1 | > 100 | 37 | 4.9 |  |  |  |  |  | 
30 | Cc1cc(Nc2ccccc2F)n2ncnc2n1 | > 100 | > 50 | > 100 |  |  |  |  |  | 
31 | Cc1cc(Nc2ccc(C#N)c(C(F)(F)F)c2)n2ncnc2n1 | 11 | 8.8 | 4.9 |  | 4.67 | 6.2 |  |  | 
32 | Cc1cc(Nc2ccc(C(F)(F)F)c(F)c2)n2ncnc2n1 | 0.26 | 1.3 | 0.077 | > 100 | 6 | 4.8 |  |  | 
33 | Cc1cc(Nc2ccc(C)c(F)c2)n2ncnc2n1 | 3.2 | 3.6 | 0.86 | > 100 | 0.6 | 49 |  |  | 
34 | Cc1cc(Nc2cc(F)cc(F)c2)n2ncnc2n1 | 21 |  | 9.4 |  |  |  |  |  | 
35 | Cc1cc(Nc2c(F)c(F)cc(F)c2F)n2ncnc2n1 | > 100 | > 50 | > 100 |  |  |  |  |  | 
36 | Cc1cc(Nc2ccc(C)c(C(F)(F)F)c2)n2ncnc2n1 | 7.3 |  | 1.55 | > 100 |  |  |  |  | 
37 | Cc1cc(Nc2ccc(F)c(C)c2)n2ncnc2n1 | 21 | 8.7 | 4.6 |  |  |  |  |  | 
38 | Cc1cc(Nc2ccc(F)c(F)c2)n2ncnc2n1 | 10 | > 50 | 8 |  |  |  |  |  | 
39 | Cc1cc(Nc2c(F)cccc2F)n2ncnc2n1 | > 100 | > 50 | > 100 |  |  |  |  |  | 
40 | Cc1cc(Nc2ccc(F)c(F)c2F)n2ncnc2n1 | > 100 | > 50 | 29 |  |  |  |  |  | 
